From ChEMBL document CHEMBL1629602, “Reconstruction of the phenotypes of methicillin-resistant Staphylococcus aureus by replacement of the staphylococcal cassette chromosome mec with a plasmid-borne copy of Staphylococcus sciuri pbpD gene” (2009)
≈ marks a conversion by molar mass, not a printed value.

Experiments:
[1] = tested on: Staphylococcus aureus; experiment: Antibacterial activity against oxacillin, chloramphenicol, erythromycin-susceptible and tetracycline-resistant Staphylococcus aureus COL-S with SCCmec excised; type: functional
How it was run: (§1)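 Oxacillin MIC by population analysis: overnight-culture aliquots plated on tryptic soy agar with increasing oxacillin concentrations. CFU counted after 72 h at 30°C.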

[2] = tested on: Staphylococcus aureus; experiment: Antibacterial activity against tetracycline-resistant Staphylococcus aureus COL-S carrying SAmecA plasmid; type: functional; how it was run: as §1
[3] = tested on: Staphylococcus aureus; experiment: Antibacterial activity against tetracycline-resistant Staphylococcus aureus COL-S carrying SSpbpD plasmid; type: functional; how it was run: as §1
[4] = tested on: Staphylococcus aureus; experiment: Antibacterial activity against chloramphenicol-resistant Staphylococcus aureus COL carrying mecI-mecR1 plasmid; type: functional; how it was run: as §1
[5] = tested on: Staphylococcus aureus; experiment: Antibacterial activity against chloramphenicol, tetracycline-resistant Staphylococcus aureus COL-S carrying SAmecA/mecI-mecR1 plasmid; type: functional; how it was run: as §1
[6] = tested on: Staphylococcus aureus; experiment: Antibacterial activity against chloramphenicol, tetracycline-resistant Staphylococcus aureus COL-S carrying SSpbpD/mecI-mecR1 plasmid; type: functional; how it was run: as §1
[7] = tested on: Staphylococcus aureus; experiment: Antibacterial activity against chloramphenicol-susceptible and oxacillin, erythromycin, tetracycline-resistant Staphylococcus aureus COL

SMILES	MIC [1]	MIC [2]	MIC [3]	MIC [4]	MIC [5]	MIC [6]	MIC [7]
CO/N=C(\C(=O)N[C@@H]1C(=O)N2C(C(=O)O)=C(COC(C)=O)CS[C@H]12)c1csc(N)n1 [CEFOTAXIME]	0.8 µg/mL (≈ 1.76 µM)	800 µg/mL (≈ 1760 µM)	200 µg/mL (≈ 439 µM)	6 µg/mL (≈ 13.2 µM)	6 µg/mL (≈ 13.2 µM)	6 µg/mL (≈ 13.2 µM)	800 µg/mL (≈ 1760 µM)
CO[C@@]1(NC(=O)Cc2cccs2)C(=O)N2C(C(=O)O)=C(COC(N)=O)CS[C@@H]21 [CEFOXITIN]	3 µg/mL (≈ 7.02 µM)	400 µg/mL (≈ 936 µM)	200 µg/mL (≈ 468 µM)	3 µg/mL (≈ 7.02 µM)	6 µg/mL (≈ 14 µM)	1.5 µg/mL (≈ 3.51 µM)	800 µg/mL (≈ 1870 µM)
CO/N=C(\C(=O)N[C@@H]1C(=O)N2C(C(=O)O)=CCS[C@H]12)c1csc(N)n1 [CEFTIZOXIME]	0.8 µg/mL (≈ 2.09 µM)	800 µg/mL (≈ 2090 µM)	400 µg/mL (≈ 1040 µM)	3 µg/mL (≈ 7.82 µM)	3 µg/mL (≈ 7.82 µM)	12 µg/mL (≈ 31.3 µM)	800 µg/mL (≈ 2090 µM)
CC1=C(C(=O)O)N2C(=O)[C@@H](NC(=O)[C@H](N)C3=CCC=CC3)[C@H]2SC1 [CEPHRADINE]	6 µg/mL (≈ 17.2 µM)	400 µg/mL (≈ 1140 µM)	100 µg/mL (≈ 286 µM)	6 µg/mL (≈ 17.2 µM)	12 µg/mL (≈ 34.3 µM)	3 µg/mL (≈ 8.59 µM)	400 µg/mL (≈ 1140 µM)
N[C@@H]1CONC1=O [CYCLOSERINE]	–	8 µg/mL (≈ 78.4 µM)	0.75 µg/mL (≈ 7.35 µM)	–	–	–	1 µg/mL (≈ 9.79 µM)
Cc1onc(-c2ccccc2)c1C(=O)N[C@@H]1C(=O)N2[C@@H]1SC(C)(C)[C@@H]2C(=O)O [OXACILLIN]	0.8 µg/mL (≈ 1.99 µM)	400 µg/mL (≈ 996 µM)	400 µg/mL (≈ 996 µM)	0.4 µg/mL (≈ 0.996 µM)	0.8 µg/mL (≈ 1.99 µM)	0.4 µg/mL (≈ 0.996 µM)	800 µg/mL (≈ 1990 µM)
